Assays:
Caspase-8 = Caspase-8 (Homo sapiens, UniProt Q14790); test: Inhibition of caspase 8
Procedure, shortened: (§1)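 Recombinant human caspase-1, -6 or -8 at 0.5 units per assay, preincubated 10 min at 37 °C with compound in DMSO at single doses from 5 pM to 500 µM. Fluorogenic AMC substrate then added at 10 µM final (caspase-1 Ac-YVAD-AMC, caspase-6 Ac-VEID-AMC, caspase-8 Ac-IETD-AMC) for a further 10 min. Read-out was AMC fluorescence. IC50 taken by nonlinear regression.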

Caspase-1 = molecular target: T1, Caspase-1 (Homo sapiens, UniProt P29466); test: Inhibition of caspase 1; procedure, shortened: as §1
T1 sequence (P29466 whole entry): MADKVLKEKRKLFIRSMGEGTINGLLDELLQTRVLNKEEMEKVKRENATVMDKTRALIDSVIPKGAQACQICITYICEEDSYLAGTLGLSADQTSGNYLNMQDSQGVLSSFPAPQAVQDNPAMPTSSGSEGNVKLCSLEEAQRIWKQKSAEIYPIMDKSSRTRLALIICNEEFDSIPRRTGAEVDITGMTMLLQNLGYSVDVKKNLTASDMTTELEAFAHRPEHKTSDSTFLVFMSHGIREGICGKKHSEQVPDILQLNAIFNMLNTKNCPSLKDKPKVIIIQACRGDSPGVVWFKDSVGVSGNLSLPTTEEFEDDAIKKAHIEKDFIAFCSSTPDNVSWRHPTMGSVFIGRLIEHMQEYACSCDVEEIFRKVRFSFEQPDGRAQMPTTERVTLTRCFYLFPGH

Caspase-6 = molecular target: T2, Caspase-6 (Homo sapiens, UniProt P55212); test: Inhibition of caspase 6; procedure, shortened: as §1
T2 sequence (P55212 whole entry): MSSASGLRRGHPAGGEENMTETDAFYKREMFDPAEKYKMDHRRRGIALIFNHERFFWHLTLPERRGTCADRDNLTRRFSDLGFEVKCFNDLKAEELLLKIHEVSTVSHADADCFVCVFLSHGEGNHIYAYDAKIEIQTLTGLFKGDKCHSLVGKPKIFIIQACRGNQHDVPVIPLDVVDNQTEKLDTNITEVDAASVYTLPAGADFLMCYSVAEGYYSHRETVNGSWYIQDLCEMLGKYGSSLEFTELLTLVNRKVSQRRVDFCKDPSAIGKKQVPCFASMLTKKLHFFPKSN

Measured: IC50

Chain of Caspase-8 (Q14790 217-374 limits assumed): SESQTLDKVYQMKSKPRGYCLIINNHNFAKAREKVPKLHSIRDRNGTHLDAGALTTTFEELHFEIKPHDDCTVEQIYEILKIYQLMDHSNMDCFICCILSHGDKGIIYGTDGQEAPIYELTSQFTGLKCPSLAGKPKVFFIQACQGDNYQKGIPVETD
Chain of Caspase-8 (Q14790 385-479 limits assumed): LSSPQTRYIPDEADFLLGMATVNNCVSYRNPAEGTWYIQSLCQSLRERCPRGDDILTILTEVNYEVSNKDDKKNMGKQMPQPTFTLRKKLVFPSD

CCC[CH2][Sn]([CH2]CCC)([CH2]CCC)[c]1ccc(CN2C(=O)C(=O)c3cc(S(=O)(=O)N4CCC[C@H]4COC)ccc32)cc1 [(S)-5-[1-(2-methoxymethylpyrrolidinyl)sulfonyl]-1-(4-(tributylstannyl)benzyl)isatin]
> 500 µM: all assays above

CCC[CH2][Sn]([CH2]CCC)([CH2]CCC)[c]1ccc(CN2C(=O)C(=O)c3cc(S(=O)(=O)N4CCC[C@H]4COc4ccccc4)ccc32)cc1 [(S)-5-[1-(2-phenoxymethylpyrrolidinyl)sulfonyl]-1-(4-(tributylstannyl)benzyl)isatin]
> 500 µM: all assays above
